# Assay results published in ChEMBL document CHEMBL3217723, “Optimizing PK properties of cyclic peptides: the effect of side chain substitutions on permeability and clearance()” (Medchemcomm, 2012).
# Where a SMILES comes first, the peptide text is derived from it. [ ]: non-standard residue; d: D form. The star is where a group is joined. NMeAbu(4-morpholino) = CN[C@@H](CCN1CCOCC1)C(=O)O; NMeY = CN[C@@H](Cc1ccc(O)cc1)C(=O)O; NMeCha = CN[C@@H](CC1CCCCC1)C(=O)O; NMeF = CN[C@@H](Cc1ccccc1)C(=O)O; NMeI = CC[C@H](C)[C@H](NC)C(=O)O; NMeD = CN[C@@H](CC(=O)O)C(=O)O; dNMeL = CN[C@H](CC(C)C)C(=O)O; Morpholide = C1CN(*)CCO1; NMeA = CN[C@@H](C)C(=O)O; Piperidide = C1CCN(*)CC1
# Assays:
# [1] = Lipophilicity, log D of the compound at pH 7.4 by shake-flask method; format: physicochemical; conditions: buffer
# [2] = Intrinsic clearance in human liver microsomes by LC-MS/MS analysis; format: ADME; conditions: read-out: CLH
# Procedure, shortened: (§1)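 Compound at 1 µM with liver microsomes (CYP 0.25 µM) in 0.1 M potassium phosphate, pH 7.4, at 37 °C. Final solvent was 0.975% acetonitrile and 0.025% DMSO. Mix prewarmed 5 min, then started with 1.3 mM NADPH; no-NADPH controls were run. Sampled at 0–60 min into acetonitrile and followed by LC-MS/MS for substrate loss. T1/2 was scaled to CLint by the well-stirred model.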
# [3] = Intrinsic clearance in rat liver microsomes by LC-MS/MS analysis; format: ADME; conditions: read-out: CLH; procedure, shortened: as §1
# [4] = Cmax in male Wistar-Han rat at 10 mg/kg, po; format: ADME, organism-based; design: dose 10 mg/kg, route oral; conditions: in vivo
# [5] = Tmax in male Wistar-Han rat at 10 mg/kg, po; format: ADME, organism-based; design: dose 10 mg/kg, route oral; conditions: in vivo
# [6] = Plasma clearance in male Wistar-Han rat at 1.48 mg/kg, iv; format: ADME, organism-based; design: dose 1.48 mg/kg, route intravenous
# Procedure, shortened: (§2)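 Jugular vein-cannulated male Wistar-Hannover rats (230-250 g; n = 3) given a 30 s tail-vein bolus in SEDDS/dextrose or propylene glycol/20 mM sodium phosphate (pH 7.4) vehicles. Blood sampled 0.03–24 h via cannula into K2EDTA. Plasma proteins precipitated, LC-MS/MS. Non-compartmental: CLp = dose/AUC0-∞ (linear trapezoid); Vdss; T1/2 = 0.693/terminal log-linear slope.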
# [7] = Volume of distribution at steady state in male Wistar-Han rat at 1.48 mg/kg, iv; format: ADME, organism-based; design: dose 1.48 mg/kg, route intravenous; conditions: in vivo, read-out: Vdss; procedure, shortened: as §2
# [8] = AUC (0 to infinity) in male Wistar-Han rat at 1.48 mg/kg, iv; format: ADME, organism-based; design: time infinity, dose 1.48 mg/kg, route intravenous; conditions: plasma
# Procedure, shortened: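 Jugular vein-cannulated male Wistar-Hannover rats (230-250 g), n = 3, fed ad libitum; 30 s tail-vein injection in 10% SEDDS:90% sterile dextrose, 1:1 propylene glycol:20 mM sodium phosphate (pH 7.4), or 10% propylene glycol:90% 20 mM sodium phosphate (pH 7.4). Blood via cannula to 24 h, K2EDTA plasma, LC-MS/MS against standard curve; non-compartmental AUC0-∞ by linear trapezoid rule.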
# [9] = AUC (0 to infinity) in male Wistar-Han rat at 10 mg/kg, po; format: ADME, organism-based; design: time infinity, dose 10 mg/kg, route oral; conditions: plasma
# Procedure, shortened: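 Jugular vein-cannulated male Wistar-Hannover rats (230-250 g), n = 3, fasted overnight and fed after the 4 h sample; oral dosing in the i.v. formulations, except the SEDDS formulation used 90% water. Serial blood 0.083–24 h, K2EDTA plasma, LC-MS/MS against standard curve; non-compartmental AUC0-∞ by linear trapezoid rule.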
# [10] = Terminal elimination half life in Wistar-Han rat at 1.48 mg/kg, iv; format: ADME, organism-based; design: dose 1.48 mg/kg, route intravenous; conditions: in vivo, read-out: beta t1/2 (converted)
# Procedure, shortened: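 Jugular vein-cannulated male Wistar-Hannover rats (230–250 g, n = 3) received a tail-vein bolus over 30 s. Vehicle depended on compound: SEDDS/dextrose or propylene glycol/20 mM sodium phosphate pH 7.4. Blood was drawn at 0.03–24 h into K2EDTA and the plasma analyzed by LC-MS/MS. Non-compartmental analysis gave T1/2 = 0.693/|terminal ln-slope|.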
# [11] = Terminal elimination half life in Wistar-Han rat at 10 mg/kg, po; format: ADME, organism-based; design: dose 10 mg/kg, route oral; conditions: in vivo, read-out: beta t1/2 (converted)
# Procedure, shortened: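 Male Wistar-Hannover rats (230–250 g, n = 3), jugular-cannulated, were fasted overnight and dosed by oral gavage. Vehicle depended on compound: SEDDS/water or propylene glycol/sodium phosphate pH 7.4. Blood was collected at 0.083–24 h into K2EDTA and the plasma analyzed by LC-MS/MS. Terminal half-life came from the non-compartmental ln-concentration slope.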
# [12] = Oral bioavailability in male Wistar-Han rat at 10 mg/kg; format: ADME, organism-based; conditions: in vivo
# Procedure, shortened: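 Male Wistar-Hannover rats (230-250 g, cannulated; n = 3) fasted overnight, fed after the 4 h sample, and dosed orally in the i.v. formulations or 10% SEDDS:90% water. Serial blood sampled 0.083–24 h into K2EDTA. Plasma measured by LC-MS/MS against a standard curve. Cmax and Tmax read from individual profiles; F = oral AUC0-∞ relative to i.v. AUC0-∞.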
# [13] = Apparent permeability from apical to basolateral side in human Caco2 cells by LC-MS/MS analysis; format: ADME, cell-based; conditions: Caco-2
# [14] = Drug excretion in male Wistar-Han rat urine; format: ADME; conditions: read-out: Drug excretion
Compound,logD [1],CLint scaled [2] [mL/min/kg],also measured
CC(C)C[C@@H]1NC(=O)[C@H](Cc2ccc(O)cc2)N(C)C(=O)[C@H]2CCCN2C(=O)[C@H](CC(C)C)NC(=O)[C@H](C)N(C)C(=O)[C@@H](CC(C)C)N(C)C1=O (cyclo(L[dNMeL][NMeA]L[dP][NMeY])),3.64,190,–
CC(C)C[C@@H]1NC(=O)[C@H](Cc2ccc(O)cc2)N(C)C(=O)[C@H]2CCCN2C(=O)[C@H](CC(C)C)NC(=O)[C@H](CCN2CCOCC2)N(C)C(=O)[C@@H](CC(C)C)N(C)C1=O (cyclo(L[dNMeL][NMeAbu(4-morpholino)]L[dP][NMeY])),2.79,16,–
CC(C)C[C@@H]1NC(=O)[C@H](Cc2ccc(O)cc2)N(C)C(=O)[C@H]2CCCN2C(=O)[C@H](CC(C)C)NC(=O)[C@H](CC2CCCCC2)N(C)C(=O)[C@@H](CC(C)C)N(C)C1=O (cyclo(L[dNMeL][NMeCha]L[dP][NMeY])),5.09,–,–
CC(C)C[C@@H]1NC(=O)[C@H](Cc2ccc(O)cc2)N(C)C(=O)[C@H]2CCCN2C(=O)[C@H](CC(C)C)NC(=O)[C@H](CC(=O)N2CCOCC2)N(C)C(=O)[C@@H](CC(C)C)N(C)C1=O (cyclo(L[dNMeL][NMeD](Morpholide)L[dP][NMeY])),2.78,57,–
CC(C)C[C@@H]1NC(=O)[C@H](Cc2ccc(O)cc2)N(C)C(=O)[C@H]2CCCN2C(=O)[C@H](CC(C)C)NC(=O)[C@H](CC(=O)N2CCCCC2)N(C)C(=O)[C@@H](CC(C)C)N(C)C1=O (cyclo(L[dNMeL][NMeD](Piperidide)L[dP][NMeY])),3.77,> 300,–
CC(C)C[C@@H]1NC(=O)[C@H](Cc2ccc(O)cc2)N(C)C(=O)[C@H]2CCCN2C(=O)[C@H](CC(C)C)NC(=O)[C@H](CC(=O)O)N(C)C(=O)[C@@H](CC(C)C)N(C)C1=O (cyclo(L[dNMeL][NMeD]L[dP][NMeY])),0.477,< 8,CLint scaled [3]: < 9 mL/min/kg; Cmax [4]: 17.3 ng/mL; Tmax [5]: 46.8 min; clearance [6]: 56.4 mL/min/kg; Vd [7]: 0.36 L/kg; AUC(0-inf) [8]: 441 ng·h/mL; AUC(0-inf) [9]: 18.7 ng·h/mL; half-life [10]: 21.5 min; half-life [11]: 284 min; bioavailability [12]: 0.469%; Papp A→B [13]: 0.36 ×10⁻⁶ cm/s; dose excreted [14]: < 1%
CC(C)C[C@@H]1NC(=O)[C@H](Cc2ccc(O)cc2)N(C)C(=O)[C@H]2CCCN2C(=O)[C@H](CC(C)C)NC(=O)[C@H](Cc2ccccc2)N(C)C(=O)[C@@H](CC(C)C)N(C)C1=O (cyclo(L[dNMeL][NMeF]L[dP][NMeY])),4.46,170,–
CC[C@H](C)[C@H]1C(=O)N[C@@H](CC(C)C)C(=O)N2CCC[C@@H]2C(=O)N(C)[C@@H](Cc2ccc(O)cc2)C(=O)N[C@@H](CC(C)C)C(=O)N(C)[C@H](CC(C)C)C(=O)N1C (cyclo(L[dNMeL][NMeI]L[dP][NMeY])),–,> 300,–
